Results: ChEMBL document CHEMBL1806417, “Antiproliferative activity and QSAR studies of a series of new 4-aminomethylidene derivatives of some pyrazol-5-ones” (Bioorg Med Chem Lett, 2011)
The source made the active and inactive calls. No cut-off for these calls is given here.

What was measured:
MS-1 [1] = assay: Antiangiogenic activity in mouse MS1 cells assessed as inhibition tube-like structure formation at 30 uM after 12 hrs by microscopy; format: functional, cell-based
MDA-MB-453 [2] = assay: Cell cycle arrest in human MDA-MB-453 cells assessed as accumulation at sub-G1 phase at 2 times IC50 after 24 hrs using propidium iodide staining by flow cytometry; format: functional, cell-based
How it was run: (§1)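 Cells were seeded at 3 × 10⁵ per well and treated or left untreated for 24 h. They were trypsinized and fixed overnight in ice-cold 70% ethanol at -20°C, then washed in PBS. RNase was applied at 37°C for 30 min, followed by propidium iodide for at least 30 min. DNA content and cell-cycle distribution were measured by FACScan flow cytometry on at least 10,000 cells per sample.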

MDA-MB-361 [3] = assay: Antiproliferative activity against human MDA-MB-361 cells assessed as cell survival after 72 hrs by MTT assay; format: functional, cell-based; settings: MDA-MB-361, 72 h
How it was run: (§2)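 Monolayer cultures in RPMI-1640 with L-glutamine (3 mM), 10% heat-inactivated FBS, 25 mM Hepes, pH 7.2, and extra glucose (1.11 g/L), at 37°C and 5% CO2. Seeding was 7000 cells/well for MDA-MB-361 and 3000 cells/well for MDA-MB-453. After 24 h, five two-fold dilutions were added for 72 h. MTT readout (Ohno–Abe modification). IC50 was read from the survival-versus-concentration curve; mean ± SD of three independent experiments.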

MDA-MB-453 [4] = assay: Antiproliferative activity against human MDA-MB-453 cells assessed as cell survival after 72 hrs by MTT assay; format: functional, cell-based; settings: MDA-MB-453, 72 h; how it was run: as §2
MS-1 [5] = assay: Antiangiogenic activity in mouse MS1 cells assessed as inhibition tube-like structure formation at 10 uM after 12 hrs by microscopy
MS-1 [6] = assay: Antiangiogenic activity in mouse MS1 cells assessed as inhibition tube-like structure formation at 3 uM after 12 hrs by microscopy
MS-1 [7] = assay: Antiangiogenic activity in mouse MS1 cells assessed as inhibition tube-like structure formation at 3 uM after 12 hrs by microscopy; format: functional, cell-based
MDA-MB-361 [8] = assay: Cell cycle arrest in human MDA-MB-361 cells assessed as accumulation at S phase at 2 times IC50 after 24 hrs using propidium iodide staining by flow cytometry (Rvb =15.72 %); format: functional; how it was run: as §1
MDA-MB-361 [9] = assay: Cell cycle arrest in human MDA-MB-361 cells assessed as accumulation at G1 phase at 2 times IC50 after 24 hrs using propidium iodide staining by flow cytometry (Rvb =64.36 %); format: functional; how it was run: as §1
MDA-MB-361 [10] = assay: Cell cycle arrest in human MDA-MB-361 cells assessed as accumulation at sub-G1 phase at 2 times IC50 after 24 hrs using propidium iodide staining by flow cytometry (Rvb =2.21 %); format: functional; how it was run: as §1
MDA-MB-361 [11] = assay: Cell cycle arrest in human MDA-MB-361 cells assessed as accumulation at G2/M phase at 2 times IC50 after 24 hrs using propidium iodide staining by flow cytometry (reference value: 14.15 %); format: functional; how it was run: as §1
MS-1 [12] = assay: Antiangiogenic activity in mouse MS1 cells assessed as inhibition tube-like structure formation at 10 uM after 12 hrs by microscopy; format: functional, cell-based

Compound | Activity (MS-1 [1]) | Activity (MDA-MB-453 [2]) | IC50 (MDA-MB-361 [3]) [µM] | IC50 (MDA-MB-453 [4]) [µM] | also measured
O=C(O)[C@H](Cc1c[nH]cn1)N/C=C1\C(=O)N(c2ccccc2)N=C1c1ccccc1 | inactive | Active | 87.2 | 71.1 | 
O=C(O)[C@H](Cc1c[nH]c2ccccc12)N/C=C1\C(=O)N(c2ccccc2)N=C1c1ccccc1 |  | Active | 33.9 | 9.75 | Activity (MS-1 [5]): inactive
O=C(O)[C@H](Cc1ccc(O)cc1)N/C=C1\C(=O)N(c2ccccc2)N=C1c1ccccc1 |  | Active | 24.8 | 10.9 | Activity (MS-1 [6]): inactive
Cc1cc(N/C=C2\C(=O)N(c3ccccc3)N=C2c2ccccc2)n[nH]1 |  | Active | 9.98 | 10.2 | Activity (MS-1 [7]): Active; Activity (MDA-MB-361 [8]): 11.64%; Activity (MDA-MB-361 [9]): 46.79%; Activity (MDA-MB-361 [10]): 19.43%; Activity (MDA-MB-361 [11]): 14.12%
O=C1NN=C(c2ccccc2)/C1=C/N[C@@H](Cc1c[nH]cn1)C(=O)O | Active |  | 113 | 73.9 | 
O=C1/C(=C\Nc2cc[nH]n2)C(c2ccccc2)=NN1c1ccccc1 |  | Active | 51 | 34.7 | Activity (MS-1 [12]): Active; Activity (MDA-MB-361 [8]): 7.81%; Activity (MDA-MB-361 [9]): 47.94%; Activity (MDA-MB-361 [10]): 21.55%; Activity (MDA-MB-361 [11]): 15.58%
CSC[C@H](N/C=C1\C(=O)N(c2ccccc2)N=C1c1ccccc1)C(=O)O |  | Active | 14.2 | 9.46 | Activity (MS-1 [6]): inactive
CSCC[C@H](N/C=C1\C(=O)NN=C1c1ccccc1)C(=O)O | Active |  | 105 | 42.1 | 
O=C1NN=C(c2ccccc2)/C1=C/Nc1cc(-c2ccccc2)[nH]n1 |  |  | 42.7 | 11.5 | Activity (MS-1 [5]): inactive
CCOC(=O)c1c[nH]nc1N/C=C1\C(=O)N(c2ccccc2)N=C1c1ccccc1 |  | Active | 24.7 | 19.4 | Activity (MS-1 [6]): inactive
O=C1NN=C(c2ccccc2)/C1=C/N[C@@H](Cc1ccccc1)C(=O)O |  |  | 67 | 94.8 | Activity (MS-1 [5]): inactive
CSC[C@H](N/C=C1\C(=O)NN=C1c1ccccc1)C(=O)O | Active |  | 97.4 | 105 | 
CSCC[C@H](N/C=C1\C(=O)N(c2ccccc2)N=C1c1ccccc1)C(=O)O |  | Active | 12.5 | 9.43 | Activity (MS-1 [6]): inactive
Cc1cc(N/C=C2\C(=O)NN=C2c2ccccc2)n[nH]1 | Active |  | 96 | 93 | 
O=C1/C(=C\Nc2cc(-c3ccccc3)[nH]n2)C(c2ccccc2)=NN1c1ccccc1 |  | Active | 12.2 | 8.75 | Activity (MS-1 [7]): Active
O=C1NN=C(c2ccccc2)/C1=C/Nc1cc[nH]n1 | inactive |  | 95.3 | 74.9 | 
O=C1/C(=C\Nc2cc(-c3ccco3)[nH]n2)C(c2ccccc2)=NN1c1ccccc1 |  | Active | 13.4 | 12.4 | Activity (MS-1 [7]): Active; Activity (MDA-MB-361 [8]): 7.33%; Activity (MDA-MB-361 [9]): 51.38%; Activity (MDA-MB-361 [10]): 21.95%; Activity (MDA-MB-361 [11]): 13.9%
O=C(O)[C@H](CO)N/C=C1\C(=O)N(c2ccccc2)N=C1c1ccccc1 |  | Active | 52.8 | 49 | Activity (MS-1 [5]): inactive
O=C1NN=C(c2ccccc2)/C1=C/N[C@@H](CO)C(=O)O | Active |  | 105 | 23.7 | 
O=C1NN=C(c2ccccc2)/C1=C/N[C@@H](Cc1ccc(O)cc1)C(=O)O |  |  | 61.1 | 29.8 | Activity (MS-1 [5]): inactive
O=C1NN=C(c2ccccc2)/C1=C/Nc1cc(-c2ccco2)[nH]n1 |  |  | 63.7 | 20.9 | Activity (MS-1 [5]): inactive
O=C(O)[C@H](Cc1ccccc1)N/C=C1\C(=O)N(c2ccccc2)N=C1c1ccccc1 |  | Active | 11.5 | 10.4 | Activity (MS-1 [7]): Active
O=C1NN=C(c2ccccc2)/C1=C/N[C@@H](Cc1c[nH]c2ccccc12)C(=O)O | Active |  | 93.6 | 41.7 | 
CCOC(=O)c1c[nH]nc1N/C=C1\C(=O)NN=C1c1ccccc1 |  |  | 121 | 74.6 | Activity (MS-1 [6]): inactive
O=C(O)[C@@H](Cc1ccccc1)N/C=C1\C(=O)N(c2ccccc2)N=C1c1ccccc1 |  | Active | 11.9 | 9.66 | Activity (MS-1 [6]): inactive
